Reference: ChEMBL document CHEMBL3272140, “Structure and antitumor activity relationship of 2-arylidene-4-cyclopentene-1, 3-diones and 2-arylideneindan-1, 3-diones” (J Med Chem, 1976)

How the values were obtained:
Sarcoma-180 [1] = experiment: Antitumor activity against mouse ascites Sarcoma 180 cells allografted in ddN mouse assessed as percentage of total packed cell volume ratio at 100 mg/kg/day for 5 days administered 24 hrs after tumor inoculation measured 7th day after tumor inoculation; assay type: functional
In short: (§1)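 Compound given by injection once daily for 5 days, beginning 24 h after S-180 tumor inoculation. Antitumor activity was scored from the total packed cell volume ratio (TPCV %) on day 7 after inoculation.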

Mus musculus = experiment: Toxicity in mouse ascites sarcoma 180 cells allografted ddN mouse at 3 mg/kg/day for 5 days administered 24 hrs after tumor inoculation measured 7th day after tumor inoculation; assay type: organism-based; conditions: in vivo
Sarcoma-180 [2] = experiment: Antitumor activity against mouse ascites Sarcoma 180 cells allografted in ddN mouse assessed as percentage of total packed cell volume ratio at 10 mg/kg/day for 5 days administered 24 hrs after tumor inoculation measured 7th day after tumor inoculation; assay type: functional; in short: as §1
Sarcoma-180 [3] = experiment: Antitumor activity against mouse ascites Sarcoma 180 cells allografted in ddN mouse assessed as percentage of total packed cell volume ratio at 3 mg/kg/day for 5 days administered 24 hrs after tumor inoculation measured 7th day after tumor inoculation; assay type: functional; in short: as §1

Row | SMILES | Activity (Sarcoma-180 [1]) [%] | further results
1 | COc1cc(C=C2C(=O)c3ccccc3C2=O)cc(OC)c1OCc1ccccc1 | 66 | 
2 | COc1ccc(C=C2C(=O)c3ccccc3C2=O)cc1OC | 41 | 
3 | COc1cc(C=C2C(=O)c3ccccc3C2=O)ccc1O | 0 | 
4 | O=C1C(=C/C=C/c2ccccc2)C(=O)c2ccccc21 | 66 | 
5 | COc1cc(/C=C2\CC(C)C/C(=C\c3ccc(OCc4ccccc4)c(OC)c3)C2=O)ccc1OCc1ccccc1 (stereo not given) | 66 | 
6 | O=C1C=CC(=O)C1 |  | Activity (Mus musculus): Toxic
7 | COc1ccc(C=C2C(=O)C=CC2=O)cc1O |  | Activity (Sarcoma-180 [2]): 0%
8 | COc1cc(/C=C2\CCC/C(=C\c3cc(OC)c(OCc4ccccc4)c(OC)c3)C2=O)cc(OC)c1OCc1ccccc1 | 66 | 
9 | COc1cc(/C=C2\CCC/C(=C\c3ccc(O)c(OC)c3)C2=O)ccc1O [CYCLOVALONE] | 66 | 
10 | COc1ccc(C=C2C(=O)c3ccccc3C2=O)cc1 | 66 | 
11 | COc1cc(/C=C2\CC(C)C/C(=C\c3ccc(O)c(OC)c3)C2=O)ccc1O (stereo not given) | 66 | 
12 | COc1cc(C=C2C(=O)C=CC2=O)ccc1O |  | Activity (Sarcoma-180 [3]): 0%
13 | COc1cc(/C=C2\CCC(C)/C(=C\c3cc(OC)c(OCc4ccccc4)c(OC)c3)C2=O)cc(OC)c1OCc1ccccc1 (stereo not given) | 66 | 
14 | COc1cc(C=C2C(=O)c3ccccc3C2=O)ccc1OCc1ccccc1 | 66 | 
15 | COc1cc(/C=C2\CC(C)C/C(=C\c3cc(OC)c(O)c(OC)c3)C2=O)cc(OC)c1O (stereo not given) | 66 | 
16 | COc1cc(C=C2C(=O)C=CC2=O)cc(OC)c1OCc1ccccc1 |  | Activity (Sarcoma-180 [2]): 11%
17 | COc1ccc(C=C2C(=O)c3ccccc3C2=O)cc1O | 41 | 
18 | COc1cc(/C=C2\CCC(C)/C(=C\c3ccc(O)c(OC)c3)C2=O)ccc1O (stereo not given) | 66 | 
19 | COc1cc(C=C2C(=O)C=CC2=O)ccc1OCc1ccccc1 |  | Activity (Sarcoma-180 [2]): 11%
20 | COc1cc(C=C2C(=O)c3ccccc3C2=O)cc(OC)c1O | 11 | 

Row | SMILES | Activity (Sarcoma-180 [1]) [%] | further results
21 | O=C1C=CC(=O)C1=C/C=C/c1ccccc1 |  | Activity (Sarcoma-180 [2]): 0%
22 | COc1cc(/C=C2\CC/C(=C\c3cc(OC)c(O)c(OC)c3)C2=O)cc(OC)c1O | 66 | 
23 | COc1cc(/C=C2\CC/C(=C\c3ccc(O)c(OC)c3)C2=O)ccc1O | 66 | 
24 | COc1cc(C=C2C(=O)C=CC2=O)cc(OC)c1OC |  | Activity (Sarcoma-180 [2]): 0%
25 | O=C1CC(=O)c2ccccc21 | 11 | 
26 | O=C1C(=Cc2ccc(O)cc2)C(=O)c2ccccc21 | 66 | 
27 | COc1cc(/C=C2\CC(C)C/C(=C\c3cc(OC)c(OCc4ccccc4)c(OC)c3)C2=O)cc(OC)c1OCc1ccccc1 (stereo not given) | 66 | 
28 | COc1cc(C=C2C(=O)c3ccccc3C2=O)cc(OC)c1OC | 41 | 
29 | COc1cc(/C=C2\CCC(C)/C(=C\c3cc(OC)c(O)c(OC)c3)C2=O)cc(OC)c1O (stereo not given) | 66 | 
30 | COc1ccc(C=C2C(=O)C=CC2=O)cc1OC |  | Activity (Sarcoma-180 [2]): 0%
31 | COc1cc(/C=C2\CCC/C(=C\c3ccc(OCc4ccccc4)c(OC)c3)C2=O)ccc1OCc1ccccc1 | 66 | 
32 | COc1cc(/C=C/C=C2C(=O)c3ccccc3C2=O)ccc1O | 66 | 
33 | COc1ccc(C=C2C(=O)C=CC2=O)cc1 |  | Activity (Sarcoma-180 [2]): 0%
34 | COc1cc(/C=C2\CC/C(=C\c3cc(OC)c(OCc4ccccc4)c(OC)c3)C2=O)cc(OC)c1OCc1ccccc1 | 66 | 
35 | COc1cc(/C=C2\CCC(C)/C(=C\c3cc(OC)c(OC)c(OC)c3)C2=O)cc(OC)c1OC (stereo not given) | 66 | 
36 | COc1cc(/C=C2\CC/C(=C\c3ccc(OCc4ccccc4)c(OC)c3)C2=O)ccc1OCc1ccccc1 | 66 | 
37 | O=C1C=CC(=O)C1=Cc1ccc(O)cc1 |  | Activity (Sarcoma-180 [2]): 0%
38 | COc1cc(/C=C2\CCC(C)/C(=C\c3ccc(OCc4ccccc4)c(OC)c3)C2=O)ccc1OCc1ccccc1 (stereo not given) | 66 | 
39 | COc1cc(/C=C2\CCC/C(=C\c3cc(OC)c(O)c(OC)c3)C2=O)cc(OC)c1O | 66 | 
40 | COc1cc(C=C2C(=O)C=CC2=O)cc(OC)c1O |  | Activity (Sarcoma-180 [2]): 0%
